Results: ChEMBL document CHEMBL1821590, “Novel dihydropyrimidines and its pyrazole derivatives: synthesis and pharmacological screening” (Eur J Med Chem, 2011)
Values after ≈ are worked out from the molar mass of the structure shown.

Legend:
Format in all cases: functional
Aspergillus niger [1] = assay: Antimicrobial activity against Aspergillus niger at 100 ug/ml by paper disc method; settings: read-out: IZ
In short: (§1)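 Paper disc method against A. niger and C. albicans, with compounds at 25, 50 and 100 µg/mL. Amphotericin-B as standard.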

Metaphire posthuma [2] = assay: Anthelmintic activity against Pheretima posthuma assessed as time taken for parasite death at 0.2% w/v
In short: (§2)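 Earthworms (Pheretima posthuma, spelled Perituma posthuma in text) exposed to test compounds at 0.1, 0.2 and 0.5% w/v. Albendazole served as standard, with an untreated control. Paralysis was recorded as the time until worms became motionless, then time to death was recorded, in minutes. Each value is the mean of three determinations with S.D.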

Aspergillus niger [3] = assay: Antimicrobial activity against Aspergillus niger at 25 ug/ml by paper disc method; settings: read-out: IZ; in short: as §1
[4] = Antioxidant activity assessed as potassium ferricyanide ion reducing power after 20 mins
In short: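 Oyaizu method. Samples or ascorbic acid in DMF (12.5–100 µg/mL) mixed with 0.2 M phosphate buffer pH 6.6 and 1% potassium ferricyanide, 20 min at 50 °C. 10% TCA added, centrifuged. Supernatant mixed with water and 0.1% FeCl3, read at 700 nm. % = [(Vt/Vc) − 1] × 100. IC50 derived.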

Metaphire posthuma [5] = assay: Anthelmintic activity against Pheretima posthuma assessed as time taken for complete parasite paralysis at 0.5% w/v
In short: (§3)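 Earthworms (Pheretima posthuma) exposed to test solutions at 0.1, 0.2 and 0.5% w/v; time in minutes to complete paralysis (worms motionless) recorded. Albendazole as standard. Mean of three determinations ± S.D.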

Metaphire posthuma [6] = assay: Anthelmintic activity against Pheretima posthuma assessed as time taken for complete parasite paralysis at 0.1% w/v; in short: as §3
[7] = Antioxidant activity assessed as nitric oxide radical scavenging activity after 150 mins
In short: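 10 mM sodium nitroprusside (4 mL), PBS pH 7.4 (1 mL) and sample or ascorbic acid in DMSO (1 mL, 12.5–100 µg/mL), incubated 150 min at 25 °C. Nitrite detected with sulphanilic acid (5 min) then naphthylethylenediamine (30 min, diffused light). Read at […]. Triplicate. % inhibition = [1 − (Vt/Vc)] × 100. IC50 derived from it.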

Candida albicans [8] = assay: Antimicrobial activity against Candida albicans at 100 ug/ml by paper disc method; settings: read-out: IZ; in short: as §1
Bacillus subtilis [9] = assay: Antimicrobial activity against Bacillus subtilis at 50 ug/ml by agar plate diffusion technique; settings: read-out: IZ
In short: (§4)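 Agar plate diffusion against E. coli, P. aeruginosa, S. aureus and B. subtilis, with compounds at 25, 50 and 100 µg/mL. Streptomycin as standard.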

Metaphire posthuma [10] = assay: Anthelmintic activity against Pheretima posthuma assessed as time taken for parasite death at 0.1% w/v; in short: as §2
Staphylococcus aureus [11] = assay: Antimicrobial activity against Staphylococcus aureus at 25 ug/ml by agar plate diffusion technique; settings: read-out: IZ; in short: as §4
Pseudomonas aeruginosa [12] = assay: Antimicrobial activity against Pseudomonas aeruginosa at 100 ug/ml by agar plate diffusion technique; settings: read-out: IZ; in short: as §4
Bacillus subtilis [13] = assay: Antimicrobial activity against Bacillus subtilis at 100 ug/ml by agar plate diffusion technique; settings: read-out: IZ; in short: as §4
Pseudomonas aeruginosa [14] = assay: Antimicrobial activity against Pseudomonas aeruginosa at 25 ug/ml by agar plate diffusion technique; settings: read-out: IZ; in short: as §4
Aspergillus niger [15] = assay: Antimicrobial activity against Aspergillus niger at 50 ug/ml by paper disc method; settings: read-out: IZ; in short: as §1
Pseudomonas aeruginosa [16] = assay: Antimicrobial activity against Pseudomonas aeruginosa at 50 ug/ml by agar plate diffusion technique; settings: read-out: IZ; in short: as §4
Candida albicans [17] = assay: Antimicrobial activity against Candida albicans at 25 ug/ml by paper disc method; settings: read-out: IZ; in short: as §1
Metaphire posthuma [18] = assay: Anthelmintic activity against Pheretima posthuma assessed as time taken for complete parasite paralysis at 0.2% w/v; in short: as §3
Candida albicans [19] = assay: Antimicrobial activity against Candida albicans at 50 ug/ml by paper disc method; settings: read-out: IZ; in short: as §1
[20] = Antioxidant activity assessed as inhibition of lipid peroxidation using egg lecithin liposomes incubated for 1 hr
In short: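 Egg lecithin (3 mg/mL, phosphate buffer pH 7.4) sonicated 10 min to form liposomes. Sample or ascorbic acid (12.5–100 µg/mL) added. Peroxidation induced with FeCl3 and L-ascorbic acid, 1 h at 37 °C. Stopped with HCl/TCA/TBA/BHA, boiled 15 min, centrifuged, supernatant read at 532 nm. Triplicate. % inhibition vs control. IC50 derived.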

Metaphire posthuma [21] = assay: Anthelmintic activity against Pheretima posthuma assessed as time taken for parasite death at 0.5% w/v; in short: as §2
Bacillus subtilis [22] = assay: Antimicrobial activity against Bacillus subtilis at 25 ug/ml by agar plate diffusion technique; settings: read-out: IZ; in short: as §4
Staphylococcus aureus [23] = assay: Antimicrobial activity against Staphylococcus aureus at 100 ug/ml by agar plate diffusion technique; settings: read-out: IZ; in short: as §4
[24] = Antiinflammatory activity assessed as inhibition of albumin denaturation at 100 ug/ml by UV-visible spectrophotometry
In short: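 Compounds dissolved in minimal DMF, diluted in PBS pH 7.4 (final DMF <2.5%). 1 mL test solution (100 µg/mL) plus 1 mL 1% albumin in PBS, 15 min at 27 ± 1 °C, then heated 10 min at 60 ± 1 °C. After cooling, turbidity read at 660 nm. % inhibition = [(Vt/Vc) − 1] × 100 against a no-drug control. Triplicate, averaged. Diclofenac standard.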

Staphylococcus aureus [25] = assay: Antimicrobial activity against Staphylococcus aureus at 50 ug/ml by agar plate diffusion technique; settings: read-out: IZ; in short: as §4
[26] = Antioxidant activity assessed as hydrogen peroxide scavenging activity after 10 mins
In short: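 H2O2 (20 mM) in PBS pH 7.4. 1 mL of sample or ascorbic acid in methanol (12.5–100 µg/mL) added to 2 mL H2O2 solution. A230 read after 10 min. % inhibition = [1 − (Vt/Vc)] × 100. Triplicate, averaged. IC50 derived from % inhibition across concentrations.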

Escherichia coli [27] = assay: Antimicrobial activity against Escherichia coli at 25 ug/ml by agar plate diffusion technique; settings: read-out: IZ; in short: as §4
Escherichia coli [28] = assay: Antimicrobial activity against Escherichia coli at 100 ug/ml by agar plate diffusion technique; settings: read-out: IZ; in short: as §4
Escherichia coli [29] = assay: Antimicrobial activity against Escherichia coli at 50 ug/ml by agar plate diffusion technique; settings: read-out: IZ; in short: as §4

| Compound | zone of inhibition at 100 µg/mL (Aspergillus niger [1]) | Time (Metaphire posthuma [2]) | zone of inhibition at 25 µg/mL (Aspergillus niger [3]) | IC50 [4] | Time (Metaphire posthuma [5]) | Time (Metaphire posthuma [6]) | IC50 [7] | zone of inhibition at 100 µg/mL (Candida albicans [8]) | zone of inhibition at 50 µg/mL (Bacillus subtilis [9]) | Time (Metaphire posthuma [10]) | zone of inhibition at 25 µg/mL (Staphylococcus aureus [11]) | zone of inhibition at 100 µg/mL (Bacillus subtilis [13]) | zone of inhibition at 50 µg/mL (Aspergillus niger [15]) | zone of inhibition at 25 µg/mL (Candida albicans [17]) | Time (Metaphire posthuma [18]) | zone of inhibition at 50 µg/mL (Candida albicans [19]) | IC50 [20] | zone of inhibition at 25 µg/mL (Bacillus subtilis [22]) | zone of inhibition at 100 µg/mL (Staphylococcus aureus [23]) | zone of inhibition at 50 µg/mL (Staphylococcus aureus [25]) | other results |
| --- | --- | --- | --- | --- | --- | --- | --- | --- | --- | --- | --- | --- | --- | --- | --- | --- | --- | --- | --- | --- | --- |
| CSc1nc(-c2ccc(N(C)C)cc2)c(C#N)c(=O)n1C | 19.7 mm | 55.59 min | 11.1 mm | 78 µg/mL (≈ 260 µM) | 40.22 min | 35.25 min | 93 µg/mL (≈ 310 µM) | 17.9 mm | 13.9 mm | 47.57 min | 6.38 mm | 20.3 mm | 14.5 mm | 11.8 mm | 44.52 min | 14.4 mm | 98 µg/mL (≈ 326 µM) | 10.3 mm | 9.38 mm | 8.25 mm | zone of inhibition at 100 µg/mL (Pseudomonas aeruginosa [12]): 10.6 mm; zone of inhibition at 25 µg/mL (Pseudomonas aeruginosa [14]): 6.06 mm; zone of inhibition at 50 µg/mL (Pseudomonas aeruginosa [16]): 8.52 mm; Time (Metaphire posthuma [21]): 54.1 min; inhibition [24]: 19.3%; IC50 [26]: 84 µg/mL (≈ 280 µM) |
| Cn1c(NN)nc(-c2cccs2)c(C#N)c1=O | 15.9 mm | 44.42 min | 10.2 mm | 61 µg/mL (≈ 247 µM) | 26.13 min | 32.35 min | 63 µg/mL (≈ 255 µM) | 15.9 mm | 10.1 mm | 58.24 min | 9.12 mm | 15.4 mm | 12.8 mm | 10.7 mm | 29.13 min | 13.8 mm | 68 µg/mL (≈ 275 µM) | 9.27 mm | 13.4 mm | 10.6 mm | Time (Metaphire posthuma [21]): 40.3 min; inhibition [24]: 36.4%; IC50 [26]: 53 µg/mL (≈ 214 µM) |
| CN[C@@H]1[C@H](O[C@H]2[C@H](O[C@H]3[C@H](O)[C@@H](O)[C@H](N=C(N)N)[C@@H](O)[C@@H]3N=C(N)N)O[C@@H](C)[C@]2(O)C=O)O[C@@H](CO)[C@H](O)[C@H]1O [STREPTOMYCIN] | – | – | – | – | – | – | – | – | 20.2 mm | – | 15.4 mm | 31.8 mm | – | – | – | – | – | 15.1 mm | 29.5 mm | 22.4 mm | zone of inhibition at 25 µg/mL (Escherichia coli [27]): 15.8 mm; zone of inhibition at 100 µg/mL (Escherichia coli [28]): 28.7 mm; zone of inhibition at 50 µg/mL (Escherichia coli [29]): 21.1 mm; zone of inhibition at 100 µg/mL (Pseudomonas aeruginosa [12]): 30.3 mm; zone of inhibition at 25 µg/mL (Pseudomonas aeruginosa [14]): 13.4 mm; zone of inhibition at 50 µg/mL (Pseudomonas aeruginosa [16]): 18.7 mm |
| Cn1c(NN)nc(-c2ccco2)c(C#N)c1=O | 17.6 mm | 57.48 min | 9.82 mm | 64 µg/mL (≈ 277 µM) | 37.52 min | 43.73 min | 65 µg/mL (≈ 281 µM) | 16 mm | 13.3 mm | 61.58 min | 8.02 mm | 14.2 mm | 10.1 mm | 8.26 mm | 40.73 min | 10.2 mm | 78 µg/mL (≈ 337 µM) | 10.8 mm | 12.2 mm | 10.5 mm | Time (Metaphire posthuma [21]): 50.98 min; inhibition [24]: 36.6%; IC50 [26]: 58 µg/mL (≈ 251 µM) |
| CSc1nc(-c2cccs2)c(C#N)c(=O)n1C | 22.6 mm | 47.82 min | 13 mm | 71 µg/mL (≈ 270 µM) | 33.35 min | 39.78 min | 87 µg/mL (≈ 330 µM) | 21.8 mm | 12.9 mm | 45.24 min | 6.29 mm | 18.5 mm | 15.6 mm | 10.6 mm | 38.48 min | 13.8 mm | 83 µg/mL (≈ 315 µM) | 10.4 mm | 11.1 mm | 8.92 mm | zone of inhibition at 25 µg/mL (Escherichia coli [27]): 5.86 mm; zone of inhibition at 100 µg/mL (Escherichia coli [28]): 8.78 mm; zone of inhibition at 50 µg/mL (Escherichia coli [29]): 6.29 mm; Time (Metaphire posthuma [21]): 42.34 min; inhibition [24]: 62.1%; IC50 [26]: 72 µg/mL (≈ 273 µM) |
| CSc1nc(-c2ccco2)c(C#N)c(=O)n1C | 23.5 mm | 55.49 min | 12.3 mm | 68 µg/mL (≈ 275 µM) | 32.55 min | 42.68 min | 108 µg/mL (≈ 437 µM) | 18.4 mm | 12.2 mm | 60.18 min | 7.06 mm | 15.6 mm | 15.9 mm | 13 mm | 36.59 min | 16.8 mm | 90 µg/mL (≈ 364 µM) | 11.1 mm | 12.6 mm | 9.12 mm | zone of inhibition at 25 µg/mL (Escherichia coli [27]): 5.74 mm; zone of inhibition at 100 µg/mL (Escherichia coli [28]): 7.82 mm; zone of inhibition at 50 µg/mL (Escherichia coli [29]): 6.12 mm; Time (Metaphire posthuma [21]): 53.98 min; inhibition [24]: 57.2%; IC50 [26]: 79 µg/mL (≈ 319 µM) |
